High-throughput results: PubChem BioAssay, several laboratories
TAG inh: triacylglycerol accumulation inhibition. H9c2 cells, Nile Red lipid (TAG) fluorescence; cells loaded with 200 µM oleic acid. inhibition, % at 12.5 µM. 230,000 compounds, 0.66% hits. AID 651582;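 active = pattern-corrected inhibition of lipid staining of at least 50% with the nuclear-stain viability signal not falling by more than 50%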;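 also: 0% = DMSO wells and 100% = triacsin C control wells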
STAT1 blocker: inhibitors of IFN-gamma induced STAT1 signaling; 200,000 compounds, 0.35% hits; NIH 3T3 STAT1-luciferase reporter, luminescence; inhibition, % at 5.5 µM;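 active = inhibition above a set limit, the mean inhibition across all tested compounds plus 3 SD, cut at about 34% in these data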;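 also: 0% = IFN-gamma with DMSO and 100% = IFN-gamma with 300 µM nifuroxazide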
STAT3 inh-1: inhibitors of IL-6 induced STAT3 signaling. U3A cells, IL-6 STAT3-luciferase reporter, luminescence; host cell line lacks STAT1. inhibition, % at 5.5 µM. 190,000 compounds, 0.89% hits. AID 862;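 active = inhibition above the mean inhibition across all screened compounds plus 3 SD, cut at about 44% in these data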;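 also: 0% = DMSO only wells and 100% = 100 µM nifuroxazide control wells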
Hep lipid drop: hepatic lipid droplet formation modulation; AML12 mouse hepatocytes, oleate lipid droplets, BODIPY imaging; inhibition, % at 6.5 µM; 240,000 compounds, 0.4% hits; AID 1656;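 active = lipid droplet intensity inhibited by at least 50%, with more than 500 cells counted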
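Material: mouse AML12 hepatocyte cell line, fixed after treatment; Timing: compound with oleate, overnight; Technique: high-content imaging of BODIPY-stained droplets and DAPI nuclei; Probe or stimulus: oleate, 100 µM final; Dosing: compound at 6.5 µM only.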
Platelet DG rel: modulates dense granule release in human platelets | human platelet-rich plasma, SFLLRN dense granule ATP release, luminescence | inhibition, %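 (compounds screened at 7.5 µM in platelet-rich plasma)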 | 300,000 compounds, 0.22% hits | AID 1663;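 active = mean replicate score, as percent of positive control, at or above 50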
PPC-1+TRAIL kill: kills PPC-1 cancer cells in the presence of TRAIL | cell killing (% activity), % at 4 µM or 5 µM | PPC-1 cells + TRAIL, ATPLite viability luminescence | 220,000 compounds, 0.41% hits | AID 1443;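 active = cell killing above 50% in the first pass at 4 µM, then a duplicate retest at 5 µM averaging 50% or more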;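 also: plate controls were cells with TRAIL plus DMSO for no effect and medium-only wells lacking cells for full effect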
STAT3 inh-2: confirmation of STAT3 signaling inhibitors; U3A cells, IL-6 STAT3 luciferase reporter, luminescence; cell line lacks STAT1; shares compounds with STAT3 inh-1; inhibition, % at 5.7 µM; 1,200 compounds, 45% hits;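 active = inhibition above the hit cutoff computed for the primary STAT3 screen, cut at about 44% in these data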;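 also: 0% = IL-6 plus DMSO and 100% = IL-6 plus nifuroxazide control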
NFkB inh 2: inhibits NF-kappaB, counter-screen to STAT3 inhibitors; HEK293T NF-kB luciferase reporter, TNF-alpha induced; inhibition, % at 5.7 µM; 1,200 compounds, 36% hits; AID 1308; shares compounds with STAT3 inh-1;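 active = inhibition above the mean of solvent-only control wells plus 3 SD, cutoff set per campaign, cut at about 13% in these data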;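 also: 0% = TNF-alpha with DMSO and 100% = TNF-alpha with MG high control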
STAT1 inh 2: STAT1 inhibition in STAT3 inhibitor counter-screen; shares compounds with STAT3 inh-1; NIH 3T3 STAT1-luciferase reporter, IFN-gamma induced, luminescence; inhibition, % at 5.7 µM; 1,200 compounds, 27% hits; AID 1317;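 active = inhibition above the mean plus 3 SD of solvent-only control wells, limit set per screening run, cut at about 16% in these data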;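 also: 0% = DMSO with IFN-gamma and 100% = nifuroxazide control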
PPC1 cytotox: PPC-1 cell cytotoxicity; shares compounds with PPC-1+TRAIL kill; PPC-1 viability, ATPlite luminescence, overnight; cytotoxicity, % at 5 µM; 1,200 compounds, 50% hits; AID 1447;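 active = reconfirmed compounds whose average cytotoxicity reaches 50% or more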;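 also: 0% = DMSO-treated cells and 100% = wells holding medium but no cells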
Active calls of the source: *. An excerpt weighted towards active compounds, which were near 1.5% of everything screened.

Screening O=C(/C=C/Nc1cccc(O)c1)c1ccccc1 returned STAT1 blocker 7, STAT3 inh-1 86*, Platelet DG rel 38, PPC-1+TRAIL kill 74*, STAT3 inh-2 65*, NFkB inh 2 -3, STAT1 inh 2 2 and PPC1 cytotox 72*.
Screening CCN1C(=N)N(c2ccccc2)C(=O)C(CC)(CC)C1=O returned TAG inh -14.
Screening C1CCN(CC2CCCCN2)CC1 (stereo unspecified) returned TAG inh 10.
Cc1ccc(C(=O)/C=C/Nc2cccc(O)c2)cc1 was read as STAT1 blocker 7, STAT3 inh-1 94*, Hep lipid drop 8, Platelet DG rel 22, PPC-1+TRAIL kill 88*, STAT3 inh-2 90*, NFkB inh 2 32*, STAT1 inh 2 34* and PPC1 cytotox 88*.
Screening O=C1c2ccccc2-c2nnc(-c3ccccc3)cc21 returned TAG inh 3, STAT1 blocker 32, STAT3 inh-1 52*, Platelet DG rel 24, PPC-1+TRAIL kill 63*, STAT3 inh-2 55*, NFkB inh 2 33*, STAT1 inh 2 16* and PPC1 cytotox 65*.
`CCc1ccc(C(O)c2ncc(-c3ccccc3OC)[nH]2)cc1` (stereo unspecified) gave TAG inh -6.
`COc1cccc(C(C(=O)NC(C)(C)C)N(CCC(C)C)C(=O)CCC(=O)Nc2cc(C)on2)c1OC` (stereo unspecified) gave TAG inh 0, STAT1 blocker 4, STAT3 inh-1 8, Hep lipid drop -6, Platelet DG rel 0 and PPC-1+TRAIL kill 14.
For CN(C)S(=O)(=O)c1ccc(-c2ccccc2)cc1 the results were STAT1 blocker -1, STAT3 inh-1 -5, Platelet DG rel -2, PPC-1+TRAIL kill -21 and PPC1 cytotox -19.
COc1ccc2c(=O)c(-c3nc(C)cs3)coc2c1 was read as TAG inh -5, STAT1 blocker -16, STAT3 inh-1 51*, Hep lipid drop -1, Platelet DG rel 0, PPC-1+TRAIL kill 45, STAT3 inh-2 4, NFkB inh 2 -17, STAT1 inh 2 -103 and PPC1 cytotox 57*.
For CCCOc1ccc2c(=O)c(N3C(=O)c4ccccc4C3=O)c(C)oc2c1 the results were STAT1 blocker 0, STAT3 inh-1 9, Platelet DG rel -4, PPC-1+TRAIL kill -16 and PPC1 cytotox -10.
Screening Cc1cc(NCCCn2ccnc2)n2ncc(-c3ccccc3)c2n1 returned TAG inh -2, STAT1 blocker 27, STAT3 inh-1 74*, PPC-1+TRAIL kill 67*, STAT3 inh-2 21, NFkB inh 2 25*, STAT1 inh 2 -57 and PPC1 cytotox 62*.
For O=C(Nc1c(Cl)cc2c(c1Cl)Cc1cc([N+](=O)[O-])ccc1-2)C(Cl)Cl the results were TAG inh 21.
`CC(c1ccco1)N(C(=O)COc1ccc(Cl)cc1Cl)c1ccccn1` (stereo unspecified) gave STAT1 blocker -24, STAT3 inh-1 23, Hep lipid drop -24, Platelet DG rel 8, PPC-1+TRAIL kill 14 and PPC1 cytotox 4.
For CCc1nc2ccc(C(=O)NCCN3CCNC3=O)cn2c1N(CCC(C)C)CCN(C)C the results were TAG inh 1.
Screening COc1ccc2c(C)nc(Nc3nc(-c4ccccc4)cc(=O)[nH]3)nc2c1 returned TAG inh 107, Hep lipid drop 34, Platelet DG rel -2, PPC-1+TRAIL kill 42 and PPC1 cytotox 44.
`COc1cccc(C(=O)Cn2c(=N)n(C)c3ccccc32)c1` gave STAT1 blocker 16, STAT3 inh-1 46*, Platelet DG rel 6, PPC-1+TRAIL kill 54*, STAT3 inh-2 -37, NFkB inh 2 -34, STAT1 inh 2 -110 and PPC1 cytotox 50.
`CSc1nc(C)cc(SCC(=O)Nc2ccccc2)n1` gave STAT1 blocker 12, STAT3 inh-1 14, Hep lipid drop -3, Platelet DG rel 11, PPC-1+TRAIL kill -8 and PPC1 cytotox -14.
For O=Cc1cn(-c2ccccc2)nc1-c1ccc2c(c1)OCCO2 the results were TAG inh 9, STAT1 blocker -75, STAT3 inh-1 -8, Hep lipid drop 27 and PPC-1+TRAIL kill 5.
Cc1nc2sc(-c3ccccc3)cc2c(=O)[nH]1 was read as STAT1 blocker 25, STAT3 inh-1 69*, Hep lipid drop 9, Platelet DG rel 19, PPC-1+TRAIL kill 65*, STAT3 inh-2 35, NFkB inh 2 -1, STAT1 inh 2 -42 and PPC1 cytotox 61*.
O=C(Nc1nc2c(s1)CCCC2)c1cccs1 was read as TAG inh -9, STAT1 blocker -50, STAT3 inh-1 58*, Hep lipid drop 17, PPC-1+TRAIL kill 51*, STAT3 inh-2 14, NFkB inh 2 -23, STAT1 inh 2 -125 and PPC1 cytotox 52*.
`O=C(O)c1ccc(N/N=C/c2ccc(-c3cc(Cl)ccc3Cl)o2)cc1` gave TAG inh 19, Hep lipid drop 22, Platelet DG rel -2 and PPC-1+TRAIL kill 16.
Screening Cc1ccc(-c2cc(C(=O)N3CCCC3)no2)cc1 returned STAT1 blocker 29, STAT3 inh-1 76*, Hep lipid drop -29, Platelet DG rel -2, PPC-1+TRAIL kill 66*, STAT3 inh-2 48*, NFkB inh 2 16*, STAT1 inh 2 -39 and PPC1 cytotox 68*.
O=C(O)c1ccc(N=NNc2cccc([N+](=O)[O-])c2)cc1 was read as STAT1 blocker -48, STAT3 inh-1 1, Hep lipid drop -3, Platelet DG rel 12 and PPC-1+TRAIL kill -10.
`COCCn1c(C)cc(C(=O)COC(=O)c2n[nH]c3ccccc23)c1C` gave TAG inh -26, STAT1 blocker 29, STAT3 inh-1 83*, Hep lipid drop 7, Platelet DG rel -2, PPC-1+TRAIL kill 82*, STAT3 inh-2 51*, NFkB inh 2 23*, STAT1 inh 2 -20 and PPC1 cytotox 84*.
For O=C(Nc1ccc2c(c1)OCCO2)c1ccccc1F the results were TAG inh 8, STAT1 blocker -24, STAT3 inh-1 52*, Platelet DG rel 18, PPC-1+TRAIL kill 28, STAT3 inh-2 17, NFkB inh 2 -23, STAT1 inh 2 -71 and PPC1 cytotox 33.
